Source: publication PMC11310375 (EJNMMI Radiopharmacy and Chemistry, 2024)
Blank lines part the entries; values can stand above or below the compound they belong to.

Columns and labels:
[1] = tested on: HeLa cells; assay: Caspase activity assay with fluorogenic substrate Ac-DEVD-AMC in cell lysates; format: cell-based, human; conditions: HeLa cells treated with STS
Procedure, shortened: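 HeLa cells were seeded at 0.3×10^6 per well in supplemented DMEM at 37 °C, 5% CO₂. […] Cells were lysed in hypotonic PIPES/NP-40 buffer pH 7.4 on ice. Lysate (20 μg protein) was incubated with 50 μM Ac-DEVD-AMC in 100 μL caspase buffer for 1 h at 37 °C. AMC fluorescence (ex 360/em 460) was converted to pmol by free-AMC standard curve; mean of three.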

[2] = biological target: T1, caspase-3 (Homo sapiens, UniProt P42574); assay: Biochemical inhibition assay, kinact/Ki with AMAC substrate; conditions: AMAC-substrates, N = 4
T1 sequence (P42574 29-175 limits assumed): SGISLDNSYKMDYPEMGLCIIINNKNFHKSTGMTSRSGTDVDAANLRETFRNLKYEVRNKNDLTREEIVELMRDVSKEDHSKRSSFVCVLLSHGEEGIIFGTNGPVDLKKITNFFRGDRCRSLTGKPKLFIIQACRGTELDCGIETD
T1 sequence (P42574 176-277 limits assumed): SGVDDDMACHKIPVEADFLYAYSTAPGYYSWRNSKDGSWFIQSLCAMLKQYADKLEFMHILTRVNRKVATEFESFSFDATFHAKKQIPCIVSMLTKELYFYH
Procedure, shortened: (§1)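 Continuous fluorogenic inactivation assay with Ac-DEVD-AMAC at 100 μM final. Final enzyme concentrations were 1 nM caspase-3 and 5 nM caspase-7. Enzyme was added to substrate plus inhibitor, and fluorescence (ex 320/em 460) was read immediately. Progress curves were fit to F = -[v₀(1-exp(-kobst))/kobs-Fmax] to give kinact and Ki.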

[3] = biological target: T2, caspase-6 (Homo sapiens, UniProt P55212); assay: Biochemical inhibition assay, kinact/Ki with AMAC substrate; conditions: AMAC-substrates, N = 4
T2 sequence (P55212 24-179 limits assumed): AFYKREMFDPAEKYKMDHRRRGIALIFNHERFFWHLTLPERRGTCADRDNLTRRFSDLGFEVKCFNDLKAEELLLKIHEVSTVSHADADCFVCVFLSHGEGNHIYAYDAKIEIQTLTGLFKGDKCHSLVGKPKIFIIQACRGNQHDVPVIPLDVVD
T2 sequence (P55212 194-293 limits assumed): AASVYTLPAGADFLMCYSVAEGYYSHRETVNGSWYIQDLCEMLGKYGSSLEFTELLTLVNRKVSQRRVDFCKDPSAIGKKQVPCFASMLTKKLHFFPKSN
Procedure, shortened: (§2)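 Caspase-8 (25 nM), caspase-9 (100 nM) and caspase-10 (20 nM) used Ac-IETD-AMAC; caspase-9 and caspase-10 buffers also had 0.7 M sodium citrate. Caspase-6 (25 nM) used Ac-VEID-AMAC. Fluorescence (ex 320/em 460) was read immediately, and progress curves were fit for kinact and Ki.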

[4] = biological target: T3, caspase-7 (Homo sapiens, UniProt P55210); assay: Biochemical inhibition assay, kinact/Ki with AMAC substrate; conditions: AMAC-substrates, N = 4
T3 sequence (P55210 24-198 limits assumed): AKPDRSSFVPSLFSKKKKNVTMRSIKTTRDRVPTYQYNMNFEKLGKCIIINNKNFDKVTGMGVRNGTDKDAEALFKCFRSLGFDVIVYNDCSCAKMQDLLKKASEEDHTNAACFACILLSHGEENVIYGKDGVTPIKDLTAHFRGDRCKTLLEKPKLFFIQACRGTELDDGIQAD
T3 sequence (P55210 207-303 limits assumed): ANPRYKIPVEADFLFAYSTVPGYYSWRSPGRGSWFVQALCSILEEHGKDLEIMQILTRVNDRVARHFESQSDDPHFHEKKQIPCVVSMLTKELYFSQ
Procedure, shortened: as §1

[5] = biological target: caspase-8 (Homo sapiens, UniProt Q14790); assay: Biochemical inhibition assay, kinact/Ki with AMAC substrate; conditions: AMAC-substrates, N = 4
caspase-8, sequence (Q14790 217-374 limits assumed): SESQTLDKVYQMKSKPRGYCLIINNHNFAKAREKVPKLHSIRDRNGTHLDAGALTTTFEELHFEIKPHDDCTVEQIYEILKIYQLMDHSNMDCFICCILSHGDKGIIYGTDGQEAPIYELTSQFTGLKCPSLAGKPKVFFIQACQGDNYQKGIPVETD
caspase-8, sequence (Q14790 385-479 limits assumed): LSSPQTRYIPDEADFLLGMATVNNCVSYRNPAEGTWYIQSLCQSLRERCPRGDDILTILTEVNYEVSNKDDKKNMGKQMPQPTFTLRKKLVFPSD
Procedure, shortened: as §2

[6] = biological target: T4, caspase-9 (Homo sapiens, UniProt P55211); assay: as above; conditions: AMAC-substrates, N = 4
T4 sequence (P55211 1-315 limits assumed): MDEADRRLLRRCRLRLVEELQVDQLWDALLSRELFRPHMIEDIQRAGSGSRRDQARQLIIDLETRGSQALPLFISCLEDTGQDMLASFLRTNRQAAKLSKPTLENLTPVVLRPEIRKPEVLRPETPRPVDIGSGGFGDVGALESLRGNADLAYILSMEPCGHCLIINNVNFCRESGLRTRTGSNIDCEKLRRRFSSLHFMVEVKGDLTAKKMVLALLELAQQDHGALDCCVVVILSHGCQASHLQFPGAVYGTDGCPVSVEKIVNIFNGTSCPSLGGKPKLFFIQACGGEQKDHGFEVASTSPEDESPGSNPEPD
T4 sequence (P55211 331-416 limits assumed): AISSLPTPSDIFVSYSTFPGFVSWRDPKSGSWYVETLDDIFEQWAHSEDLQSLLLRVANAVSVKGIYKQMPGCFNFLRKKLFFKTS
Procedure, shortened: as §2

[7] = biological target: T5, caspase-10 (Homo sapiens, UniProt Q92851); assay: as above; conditions: AMAC-substrates, N = 4
T5 sequence (Q92851 220-415 limits assumed): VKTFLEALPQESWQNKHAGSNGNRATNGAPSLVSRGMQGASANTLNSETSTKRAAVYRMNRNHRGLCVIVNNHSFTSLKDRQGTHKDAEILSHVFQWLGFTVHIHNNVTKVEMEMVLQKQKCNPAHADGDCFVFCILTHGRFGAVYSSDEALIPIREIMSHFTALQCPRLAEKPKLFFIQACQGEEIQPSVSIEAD
T5 sequence (Q92851 416-521 limits assumed): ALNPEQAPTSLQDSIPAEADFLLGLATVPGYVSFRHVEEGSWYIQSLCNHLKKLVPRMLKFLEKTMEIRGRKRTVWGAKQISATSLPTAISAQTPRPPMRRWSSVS
Procedure, shortened: as §2

[8] = biological target: T1, caspase-3; assay: Biochemical inhibition assay, kinact/Ki with Ac-DEVD-AMC substrate
Procedure, shortened: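 Ac-DEVD-AMC was 50 µM final and inhibitor 20 to 80 nM final. Reference inhibitor Ac-ATS010-KE was run alongside. kinact/Ki was derived as for the AMAC assay.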

[9] = biological target: T1, caspase-3; conditions: ref Solania et al. [2019]; cited from earlier work
[10] = tested on: Jurkat cells; conditions: ref Solania et al. [2019]; cited from earlier work
[11] = tested on: COLO205 tumours; assay: Caspase activity in tumour homogenates with fluorogenic substrate; format: in vivo, CD1^−/− nude mice; conditions: 24 h after treatment
Procedure, shortened: (§3)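 Female CD1 nude mice bore subcutaneous hind-leg xenografts: COLO205 at 2×10⁶ cells, HT29 at 10×10⁶. At about 200 mm³, mice received conatumumab or IgG1 isotype, 1.5 mg/kg i.p. Tumours were taken 24 h later and homogenised. Homogenate (20 μg protein) was incubated with 50 μM Ac-DEVD-AMC in caspase buffer, 1 h, 37 °C. AMC (ex 360/em 460) was quantified in pmol against a free-AMC standard; N = 3.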

[12] = tested on: HT29 tumours; assay: as above; format: in vivo, CD1^−/− nude mice; conditions: 24 h after treatment
Procedure, shortened: as §3

Compound: CN[C@@H]1C[C@H]2O[C@@](C)([C@@H]1OC)n1c3ccccc3c3c4c(c5c6ccccc6n2c5c31)C(=O)NC4 [STS, staurosporine]
AMC liberation (caspase activity) [1]: 1598 ± 444 pmol AMC

kinact/Ki C3 [2]: 1.7e+06 s⁻¹ M⁻¹
kinact/Ki C6 [3]: 300 s⁻¹ M⁻¹
kinact/Ki C7 [4]: 190000 s⁻¹ M⁻¹
kinact/Ki C8 [5]: 25000 s⁻¹ M⁻¹
kinact/Ki C9 [6]: 14000 s⁻¹ M⁻¹
kinact/Ki C10 [7]: 1000 s⁻¹ M⁻¹
kinact/Ki caspase-3 [8]: 46.48 ± 9.96 × 10^4.s^−1.M^−1
Compound: Ac-3Pal-Asp-Phe(F5)-Phe-Asp-KE [Ac-ATS010-KE, reference compound]
increase of kinact/Ki for caspase-3 over the DW3 sequence [9]: 154 fold
protection from MegaFasL-induced apoptosis [10]: able to protect Jurkat cells from MegaFasL-induced apoptosis

Compound: conatumumab: apoptosis-inducing therapy (Amgen) given to tumour-bearing mice, compared with IgG1 isotype control
caspase activity, liberated AMC [11]: 15,119 ± 761 pmol liberated AMC
caspase activity, liberated AMC [12]: 679 ± 63 pmol liberated AMC
